miR122 inh: inhibitors of miR-122 in Huh7 cells. activation (reporter increase), % at 12.5 µM. actives 0.3% (n = 340,000). Huh7 miR-122 Renilla luciferase sensor, 48 h; neutral wells = 0, positive control = 100. AID 602342;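 active = mean replicate activation score at least 90 and every replicate individually at or above 90; inconclusive = only one of the two criteria met; inactive = neither criterion met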;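 also: higher luciferase means less miR-122 activity so hits act as miR-122 inhibitors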
Ecoli rRNA inh: inhibits bacterial ribosomal RNA function over humanized ribosomes | GFP signal change (wild-type ribosome), % (test concentration not listed) | actives 1.6% (n = 350,000) | E. coli WT GFP vs humanized-ribosome RFP mutants, fluorescence, 24 h; stronger effect = lower value; DMSO median 0, no signal -100;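 active = significant combined selectivity score with lowered wild-type GFP, culture density cut under 30%, mutant RFP and density less affected; inactive = any of these conditions unmet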
FN deposit inh: fibronectin deposition inhibition. actives 0.086% (n = 350,000). inhibition, % at 12.6 µM. AH1F fibroblasts, Alexa488-fibronectin deposition fluorescence, overnight;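 active = mean inhibition across replicates of 30% or more, regardless of how many single replicates reach that level; inconclusive = mean under 30% yet at least half of replicates reach 30%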;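 also: positive control wells lacked labelled fibronectin entirely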
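Material: AH1F fibroblasts assembling fluorescent fibronectin matrix; amount: 10000 AH1F cells/well; medium: DMEM, 2% serum; reagent: Alexa488-fibronectin, 24 nM final in well; dosing: single compound dose, delivered by pin transfer; incubation: 1 h adhesion, overnight exposure; detection: fluorescence after three HBSS washes, excitation 485 nm, emission 525 nm; measure: fibronectin deposition inhibition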
HIV Env fusion: HIV envelope-mediated fusion inhibition. HeLa-JRFL Env/CEM21 cell fusion, luciferase. inhibition, % at 12.3 µM. actives 1.1% (n = 360,000). AID 651610;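 active = mean replicate inhibition score of at least 50 and every replicate individually at or above 50; inconclusive = only one of the two criteria met; inactive = mean below 50 and not all replicates reaching 50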;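 also: 0% = plate neutral controls and 100% = maraviroc near 300 nM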
S100A4 MyoIIA: S100A4-myosin IIA interaction inhibition. P26447. S100A4/TAMRA-MyoIIA peptide fluorescence polarization. inhibition, % at 10.7 µM. actives 0.14% (n = 360,000);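 active = mean inhibition of at least 70% across replicates, with every replicate also reaching that level; inconclusive = mean inhibition reaches 70% but some replicates fall short; inactive = mean inhibition below 70%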
Target sequence (P26447 whole entry, looked up): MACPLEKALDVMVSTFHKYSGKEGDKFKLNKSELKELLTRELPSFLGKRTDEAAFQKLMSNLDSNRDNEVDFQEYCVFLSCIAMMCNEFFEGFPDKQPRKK
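Test system: S100A4 monomer protein; Medium: HEPES pH 7.2 with CaCl2, KCl, NaCl, DTT, Triton; Probe or stimulus: TAMRA-labelled myosin IIA heavy-chain peptide probe, 5 nM; Doses: one dose per compound; Times: polarization read 5 min after assay mix addition, stable 5–60 min; Benchmarks: neutral control DMSO, positive control TFP.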
Vif inh: inhibitors of HIV Vif. HEK293T cells, Vif self-association by quenched fluorescence, imaging, 24 h. inhibition, % at 7.49 µM. actives 0.35% (n = 340,000). AID 602346; in the data active = inhibition above about 50%, passing the limit was not always enough; inconclusive = no clear call, values can overlap the other calls; inactive = below about 31%
* marks the source's active call; other numbers are inactive results; [ ] = another dose, or the depositor's remark. Shown are actives, neighbours in structure and some others; about 2.6% of the full set was active somewhere.

Screening O=C(C[C@@H]1C[C@@H]2c3cc(NS(=O)(=O)c4ccc(F)cc4)ccc3O[C@@H]2[C@H](CO)O1)NCc1ccc(Oc2ccccc2)cc1 returned miR122 inh 32.0[16.7 µM], Ecoli rRNA inh -0.9, FN deposit inh 4.4, HIV Env fusion 39.0[16.7 µM] and S100A4 MyoIIA -67.7.
O=C(C[C@@H]1CC[C@@H](NC(=O)c2ccncc2)[C@H](CO)O1)NCCc1ccncc1 was read as Ecoli rRNA inh 2.0, FN deposit inh 0.7, HIV Env fusion 62.4*[16.7 µM] and S100A4 MyoIIA -12.8.
For CN(C)Cc1cn(CC[C@H]2CC[C@H](NC(=O)Cc3cccnc3)[C@H](CO)O2)nn1 the results were Ecoli rRNA inh -1.7, FN deposit inh 0.4, HIV Env fusion -18.0[16.7 µM] and S100A4 MyoIIA 93.8*.
`CC(=O)N1[C@@H]2c3ccc(-c4ccccc4)c(=O)n3C[C@@H]2[C@@H](CO)[C@@H]1C(=O)NCc1ccccc1Cl` gave miR122 inh 2.1[16.7 µM], Ecoli rRNA inh -1.0 and S100A4 MyoIIA 3.2.
`CCN(CC)CCn1c2c(c(SCC(=O)Nc3cc(OC)cc(OC)c3)nc1=O)CCC2` gave miR122 inh 1.2, Ecoli rRNA inh 8.2, FN deposit inh -1.7, HIV Env fusion 60.6*, S100A4 MyoIIA -2.6 and Vif inh 5.9.
For Nc1nonc1-c1nc2ccccc2n1CC(=O)NC1CCCC1 the results were miR122 inh 2.7 and Vif inh 50.2*.
For COc1ccc(CNC(=O)CN(C)S(=O)(=O)c2ccc(Br)s2)cc1 the results were miR122 inh -3.6, Ecoli rRNA inh -3.6, FN deposit inh -4.1, HIV Env fusion 8.1 and S100A4 MyoIIA -2.3.
`Cc1cccc(OCCC(=O)N(C)CC(=O)Nc2cccc3ccccc23)c1` gave Ecoli rRNA inh -19.9*, FN deposit inh 9.9, HIV Env fusion 9.0, S100A4 MyoIIA -5.1 and Vif inh -6.9.
`Cc1ccc(-c2nnc(Nc3ccc(C(=O)N(C)C)cc3)c3ccccc23)cc1S(=O)(=O)NCC1CCCO1` (stereo unspecified) gave FN deposit inh -4.0, HIV Env fusion 12.6 and Vif inh -1.5.
For Cc1ccc(C(=O)NCc2ccco2)cc1S(=O)(=O)Nc1cccc(C)c1C the results were miR122 inh 244.3*, FN deposit inh 2.9, HIV Env fusion -27.0 and Vif inh -11.4.
C[C@@H]1CN([C@H](C)CO)C(=O)c2c(c3ccccc3n2C)-c2ccccc2CO[C@@H]1CN(C)CC1CCCCC1 was read as Ecoli rRNA inh 2.2, FN deposit inh -6.2 and S100A4 MyoIIA 1.4.
For COc1cc(OC)cc(C(=O)N[C@H](C(=O)NCCc2c[nH]c3ccccc23)C(C)C)c1 the results were miR122 inh 7.4, Ecoli rRNA inh -12.4, FN deposit inh 9.2, HIV Env fusion 77.8*, S100A4 MyoIIA -1.3 and Vif inh -3.8.
Screening O=C(Nc1ccc2c(c1)nc1n2CCOC1)c1ccccc1 returned miR122 inh 0.7, FN deposit inh -9.5, HIV Env fusion -6.7 and Vif inh 58.3*.
Screening CCOc1ccc(Br)cc1CC(=O)O returned miR122 inh -3.2 and Vif inh -11.7.
For CCC(CO)Oc1cc(NCc2cccc(Cl)c2)c2ncn(C(C)C)c2c1 (stereo unspecified) the results were miR122 inh 4.8, Ecoli rRNA inh -22.0*, S100A4 MyoIIA -16.9 and Vif inh -3.0.
Screening O=C(c1c[nH]c2ccccc12)C(O)C(c1ccccc1)N1CCOCC1 (stereo unspecified) returned miR122 inh 32.1 and Vif inh -5.1.
For Cc1ccc(C)c(S(=O)(=O)Nc2ccc(O)cc2)c1 the results were miR122 inh 46.5, FN deposit inh -4.6, HIV Env fusion -43.1 and Vif inh 23.7.
`Cc1ccc(-c2c[n+](CC(=O)c3ccc(Br)cc3)c3n2CCCCC3)cc1` gave miR122 inh -4.7, Ecoli rRNA inh -51.1, FN deposit inh 4.2, HIV Env fusion 35.4, S100A4 MyoIIA 3.5 and Vif inh -3.1.
`C[C@H](CO)N1C[C@H](C)[C@H](CN(C)Cc2ccc(C(=O)O)cc2)Oc2ccc(NC(=O)Nc3ccccc3)cc2C1=O` gave miR122 inh -5.7[16.7 µM], Ecoli rRNA inh 6.3 and S100A4 MyoIIA -2.5.
Screening Cc1ccc(-n2ncc3c(N4CCN(c5ccccc5)CC4)ncnc32)c(C)c1 returned miR122 inh -14.6, Ecoli rRNA inh -3.7, FN deposit inh -5.1, HIV Env fusion 90.4*, S100A4 MyoIIA 0.4 and Vif inh -18.4.
CC(=O)Nc1cc(S(=O)(=O)Nc2ccc(C)cc2)c(C)cc1C was read as miR122 inh 128.6* and Vif inh 3.6.
C[C@@H]1CN([C@H](C)CO)C(=O)c2cc(NC(=O)Cn3cnnn3)ccc2O[C@H]1CN(C)S(=O)(=O)c1cccs1 was read as miR122 inh -0.7[16.7 µM], Ecoli rRNA inh 1.5, FN deposit inh 5.7 and S100A4 MyoIIA 0.9.
CC(C)c1[nH]nc2c1C(c1ccc(OC(=O)c3ccco3)cc1)C(C#N)=C(N)O2 (stereo unspecified) was read as Ecoli rRNA inh -26.9*, S100A4 MyoIIA 1.8 and Vif inh -0.7.
`CN1CCN(C(=O)C[C@@H]2CC[C@H]3[C@@H](COC[C@H](O)CN3C(=O)Nc3ccc(Cl)cc3)O2)CC1` gave miR122 inh -7.4[16.7 µM], Ecoli rRNA inh -33.8*, FN deposit inh -16.3 and S100A4 MyoIIA 7.8.
For O=C1c2oc3ccccc3c(=O)c2C(c2cccc(Br)c2)N1Cc1ccco1 (stereo unspecified) the results were FN deposit inh 2.3, HIV Env fusion 55.3* and Vif inh 1.4.
Screening CO[C@@H](CN(C)S(=O)(=O)c1ccc(Cl)cc1)[C@@H](C)CN(Cc1ccccc1Cl)[C@@H](C)CO returned Ecoli rRNA inh -28.5, FN deposit inh -14.4 and S100A4 MyoIIA -2.6.
`Cc1noc(C)c1NC(=O)Nc1ccc2c(c1)CC(=O)N([C@H](C)CO)C[C@H](C)[C@H](CN(C)S(=O)(=O)c1ccc(Cl)cc1)O2` gave miR122 inh 2.1[16.7 µM], Ecoli rRNA inh 2.8, HIV Env fusion 10.5[16.7 µM] and S100A4 MyoIIA 4.9.
COc1ccc(Cl)cc1N(CC(=O)N(C)C)S(=O)(=O)c1ccc(C)c([N+](=O)[O-])c1 was read as miR122 inh 100.8*, Ecoli rRNA inh 6.0, FN deposit inh -43.9, HIV Env fusion -21.1, S100A4 MyoIIA -6.3 and Vif inh 24.4.
